# A selection: hits, their analogues and other compounds. The true share with any hit is near 2.2%.
# Statin myotox sup – protects C2C12 myotubes from simvastatin toxicity; ATP luminescence, 48 h; scaled: DMSO 0, geranylgeraniol control 100; rescue of ATP level, % at 7.49 µM; 330,000 tested, 0.78% active; AID 602340;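 active means mean ATP rescue above about 67%, or every replicate alone reaching that limit, limit read from the data, passing the limit was not always enough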;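 further: myotubes were challenged with 10 µM simvastatin during compound exposure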
# E-sel inducer – induces E-selectin expression in human endothelial cells; P16581; HUVEC E-selectin immunofluorescence imaging; normalized: neutral wells 0, TNF-alpha wells 100; activation, % at 7.58 µM; 260,000 tested, 0.37% active; AID 686992;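 active means mean E-selectin-positive cell signal at least 10% of the positive control, reached in at least 60% of replicates, without over 20% cell loss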
# Target sequence (P16581 whole entry, looked up): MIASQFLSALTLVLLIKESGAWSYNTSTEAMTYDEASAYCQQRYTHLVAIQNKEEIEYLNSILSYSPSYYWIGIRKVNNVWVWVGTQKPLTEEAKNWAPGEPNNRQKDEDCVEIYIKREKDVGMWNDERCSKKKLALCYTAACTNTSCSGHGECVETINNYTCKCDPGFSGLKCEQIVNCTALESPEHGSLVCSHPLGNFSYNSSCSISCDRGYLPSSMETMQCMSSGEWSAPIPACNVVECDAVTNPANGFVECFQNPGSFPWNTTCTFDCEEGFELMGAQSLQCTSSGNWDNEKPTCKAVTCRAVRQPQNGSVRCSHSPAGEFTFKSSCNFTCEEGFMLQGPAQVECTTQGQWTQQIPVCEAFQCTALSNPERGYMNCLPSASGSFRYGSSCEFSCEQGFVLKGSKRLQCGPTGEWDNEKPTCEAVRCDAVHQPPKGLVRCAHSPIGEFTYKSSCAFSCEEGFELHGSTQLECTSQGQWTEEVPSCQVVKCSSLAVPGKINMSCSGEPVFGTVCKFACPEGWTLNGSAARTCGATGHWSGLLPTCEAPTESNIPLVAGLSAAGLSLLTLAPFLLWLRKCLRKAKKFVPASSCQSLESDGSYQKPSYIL
#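 Test system – human umbilical vein endothelial cells (HUVEC), E-selectin induction · Input – 3,000 HUVEC seeded per well · Buffer or medium – EGM-2, gelatin · Compound dosing – single-point compound dose · Detection – immunofluorescence imaging · Measure – percent E-selectin-positive cells · Controls – TNF-alpha high, DMSO low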
# DENV2 CPE rescue – protects cells from dengue virus 2 cytopathic effect. DENV2-infected cells, cytopathic effect rescue, plate reader. CPE inhibition, % at 9.99 µM. 350,000 tested, 1.7% active; in the data active means CPE inhibition above about 20%, passing the limit was not always enough; tested in BHK-21 cells;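 further: 0% = median of neutral control wells and 100% = median of positive control wells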
# The depositor's hits bear a star; ? = inconclusive; . = no result shown; ! = a repeat was not active.
SMILES,Statin myotox sup,E-sel inducer,DENV2 CPE rescue
CN(C(=O)c1ccc(NC(=O)Cc2ccc(NC(=O)C3CCN(C(=O)CCc4ccccc4)CC3)cc2)cc1)C1CCCC1,7,6,-8
C[C@H]1CN([C@@H](C)CO)C(=O)c2cc(NC(=O)CCCN(C)C)ccc2O[C@@H]1CN(C)S(=O)(=O)c1ccc(F)cc1,-8,9,0
COc1ccc(C(CC(=O)N2CCCC2)c2c(OC)cc(OC)c3c(-c4ccccc4)cc(=O)oc23)cc1 (centres undefined),-10,0,1
C[C@H](CO)N1C[C@H](C)[C@H](CN(C)C(=O)C2CCC2)Oc2ncc(C#CC3(O)CCCC3)cc2C1=O,-19,3,-5
CC1(C)N=C(N)N=C(N)N1c1ccc(F)cc1F,104*,.,.
C[C@@H]1CN([C@H](C)CO)C(=O)c2cccc(NC(=O)C3CCOCC3)c2O[C@H]1CN(C)C(=O)Nc1ccccc1,17,173*,1
C=C(C(=O)O)C(CCCCCC)C(=O)O (centres undefined),-2,.,90*
COc1ccc(CN(C)C[C@@H]2Oc3c(NC(=O)c4cc(C)nn4C)cccc3C(=O)N([C@@H](C)CO)C[C@H]2C)cc1,-7,0,-8
c1cncc(-c2cnc3ccccc3c2)c1,13,1,-6
Cc1ccc(-c2ccc(C3[C@@H]4CN(S(=O)(=O)c5cccc(C)c5)C[C@H]3N4)cc2)cc1 (some centres undefined),.,.,3
C[C@H]1CN([C@@H](C)CO)C(=O)c2cccc(NS(=O)(=O)c3cccs3)c2O[C@@H]1CN(C)Cc1ccc(C(=O)Nc2ccccc2N)cc1,.,392*,-9
CC1CCOC(c2coc3ccccc3c2=O)O1 (centres undefined),.,.,33*
Cc1cc(NC(=O)CCNS(=O)(=O)c2ccc3[nH]c(=O)oc3c2)ccc1Br,3,.,3
C[C@@H]1CN([C@@H](C)CO)C(=O)c2cc(NS(=O)(=O)c3ccccc3)ccc2O[C@@H]1CN(C)C(=O)NC1CCCCC1,-10,14,7
CN(c1ccccc1C(=O)Nc1cccc(Cl)c1Cl)S(C)(=O)=O,8,.,.
F[B-](F)(F)c1cnc2ccccc2c1,2,.,26*
CC(=O)COC(=O)C1CC(=O)N(c2ccc(C)c(C)c2)C1 (centres undefined),.,.,18
C[C@@H]1CCCCO[C@H](CN(C)C(=O)Nc2cccc3ccccc23)[C@H](C)CN([C@@H](C)CO)C(=O)c2cc(N(C)C)ccc2O1,71*,0,3
COc1cc(C(=O)Oc2ccccc2OC(=O)c2cc(OC)c(OC)c(OC)c2)cc(OC)c1OC,4,-4,1
O=C1CCC(C(=O)OCC(=O)C23CC4CC(CC(C4)C2)C3)N1 (centres undefined),90*,.,.
CCCNC(=O)[C@@H]1[C@@H](CO)[C@@H]2Cn3c(cccc3=O)[C@H]1N2CCC(F)(F)F,-13,0,9
COc1ccc(NC(=O)N2CCC3(CC2)CN(C(C)=O)[C@@H](CO)c2[nH]c4cc(OC)ccc4c23)cc1,.,0,-4
Cc1nn(Cc2ccc(Cl)cc2)c(C)c1NC(=O)Cn1nc([N+](=O)[O-])c(Cl)c1C,5,.,.
COc1ccc(C(=O)N2CCc3cc(OC)c(OC)cc3C2)cc1OC,122*,.,.
C[C@@H]1CCCCO[C@@H](CN(C)S(C)(=O)=O)[C@@H](C)CN([C@H](C)CO)C(=O)c2cc(NC(=O)c3ccccc3)ccc2O1,-4,0,85*
SMILES,Statin myotox sup,E-sel inducer,DENV2 CPE rescue
O=C(CN1C2=NCCCN2c2ccccc21)c1ccc(Br)s1,115*,.,.
O=C1c2oc3ccc(F)cc3c(=O)c2C(c2cccc(O)c2)N1CCCN1CCOCC1 (centres undefined),2,.,-1
C[C@H](CO)N1C[C@H](C)[C@@H](CN(C)C(=O)Nc2ccc(F)cc2)Oc2ncc(C3=CCCCC3)cc2C1=O,-13,0,-7
Cn1c2ccccc2c(=O)c2cc(C#Cc3ccsc3)ccc21,-5,0,66*
COCC(=O)Nc1ccc2c(c1)OC[C@H](C)N(Cc1cccc(F)c1)C[C@H](C)[C@@H](OC)CN(C)C2=O,.,0,25*
C[C@H]1CN([C@@H](C)CO)C(=O)c2cc(NC(=O)Cn3cnnn3)ccc2O[C@@H]1CN(C)S(=O)(=O)c1cn(C)cn1,0,0,1
CC(C)Nc1nc(NC(C)C)nc(N(C)n2cnnc2)n1,98*,.,.
O=C(Nc1ccccc1)N1C[C@@H]2[C@H](c3ccccc31)[C@H](CO)N2Cc1ccccc1Cl,15,-1,-1
Cc1noc(C)c1S(=O)(=O)Nc1ccc2c(c1)C(=O)N([C@@H](C)CO)C[C@@H](C)[C@H](CN(C)Cc1ccc3c(c1)OCO3)O2,.,1,.
COc1ccc(NC(=O)N2CCCCN3[C@H](C2)[C@H](c2ccc(-c4ccccc4F)cc2)[C@@H]3CO)cc1,13,0,30*
C[C@H]1CN([C@@H](C)CO)C(=O)c2cc(C3=CCCC3)cnc2O[C@@H]1CN(C)C(=O)Nc1ccc(F)cc1,.,0,6
CCC(=O)Nc1ccc2c(c1)OC[C@H](C)N(C(C)=O)C[C@H](C)[C@@H](OC)CN(C)C2=O,5,0,1
CCNC(=O)[C@@H]1[C@@H](CO)[C@@H]2Cn3c(ccc(/C=C/c4ccccc4)c3=O)[C@H]1N2C(=O)c1ccncc1,-5,0,6
Cc1cccc(S(=O)(=O)N2CC[C@@H]3[C@H](CO)N(C)c4ccc(-c5ccccc5F)cc4[C@@H]32)c1,-16,2,-8
CCCNC(=O)[C@H]1N[C@H]2c3ccc(C4=CCCC4)c(=O)n3C[C@H]2[C@@H]1CO,-22,0,-3
C[C@H](CO)N1C[C@H](C)[C@H](CN(C)Cc2ccc(C(=O)Nc3ccccc3N)cc2)Oc2c(NC(=O)C3CCCCC3)cccc2C1=O,75,0,?
COc1ccc(S(=O)(=O)Nc2ccc3c(c2)C(=O)N([C@H](C)CO)C[C@H](C)[C@@H](CN(C)Cc2ccc4c(c2)OCO4)OCCCC[C@H](C)O3)cc1,-66,0,30*
C[C@H](CO)N1C[C@H](C)[C@@H](CN(C)S(=O)(=O)c2ccc(Cl)cc2)Oc2ccc(NC(=O)Nc3ccc(F)cc3)cc2CC1=O,-101,-13,0
C[C@@H]1CN([C@H](C)CO)C(=O)c2cc(NS(=O)(=O)c3ccccc3)ccc2O[C@H]1CN(C)C(=O)NC1CCCCC1,-7,40*,-5
COc1ccc(NC(=O)Nc2ccc3c(c2)C(=O)N([C@H](C)CO)C[C@H](C)[C@@H](CN(C)S(C)(=O)=O)O3)cc1,-38,0,26*!
CN(C)C(=O)c1ccc(-c2ccc(C3[C@H]4CNC[C@@H]3N4S(=O)(=O)c3ccc(Cl)cc3)cc2)cc1 (some centres undefined),.,0,-4
O=C(C[C@H]1C[C@@H]2c3cc(NS(=O)(=O)c4ccc(F)cc4)ccc3O[C@@H]2[C@H](CO)O1)NCCc1ccccc1,4,-1,-1
COc1ccc(C2CC(=O)c3cnc(NC(=O)c4ccccc4)nc3C2)c(OC)c1 (centres undefined),7,.,.
C[C@H](CO)N1C[C@H](C)[C@@H](CN(C)Cc2ccc(Oc3ccccc3)cc2)Oc2c(NC(=O)Nc3ccc(C(F)(F)F)cc3)cccc2C1=O,.,.,24*
C[C@@H]1CN([C@@H](C)CO)C(=O)c2cccc(NS(=O)(=O)c3cn(C)cn3)c2O[C@@H]1CN(C)C(=O)NC1CCCCC1,-13,.,?
C[C@@H]1CN([C@H](C)CO)C(=O)c2cc(NC(=O)C3CC3)ccc2O[C@H]1CN(C)S(=O)(=O)c1cn(C)cn1,2,0,13
O=C(C[C@@H]1C[C@H]2c3cc(NC(=O)Nc4ccccc4F)ccc3O[C@H]2[C@H](CO)O1)NCC1CC1,12,0,27*
COc1ccc(S(=O)(=O)Nc2ccc3c(c2)C(=O)N([C@H](C)CO)C[C@@H](C)[C@H](CN(C)Cc2ccc(C(=O)Nc4ccccc4N)cc2)O3)cc1,.,0,-2
COc1ccc(S(=O)(=O)Nc2ccc3c(c2)C(=O)N([C@H](C)CO)C[C@H](C)[C@H](CN(C)S(=O)(=O)c2ccccc2)OCCCC[C@H](C)O3)cc1,.,0,?
C[C@@H]1CCCCO[C@@H](CN(C)C(=O)Nc2ccc3c(c2)OCO3)[C@H](C)CN([C@H](C)CO)C(=O)c2cc(NC(=O)Nc3ccc4c(c3)OCO4)ccc2O1,.,0,-2
